Data reported in ChEMBL document CHEMBL1127648, “Synthesis of 2-piperazinylbenzothiazole and 2-piperazinylbenzoxazole derivatives with 5-HT3 antagonist and 5-HT4 agonist properties” (J Med Chem, 1994).

Tests used:
[1] = target: T1, Serotonin 1 (5-HT1) receptor (Rattus norvegicus, UniProt P28564+P30940+P19327+P28565); assay: Binding affinity towards 5-hydroxytryptamine 1 receptor using [3H]5-HT as radioligand; assay type: protein assay
Method in brief: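 Rat cortex homogenized in 50 mM Tris-HCl and preincubated at 37 °C for 10 min. Membranes were resuspended with 0.1% ascorbic acid and 10 μM pargyline. Incubated with 0.3 nM [3H]-5-HT and varying test concentrations at 37 °C for 10 min, then filtered and counted by scintillation. IC50 is the mean of 4–6 experiments.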

[2] = target: T2, Serotonin 3 (5-HT3) receptor (Rattus norvegicus, UniProt P35563+Q9JJ16); assay: Inhibition of [3H]BRL-43694 binding to rat 5-hydroxytryptamine 3 receptor; assay type: protein-complex assay
T2 sequence (P35563 whole entry): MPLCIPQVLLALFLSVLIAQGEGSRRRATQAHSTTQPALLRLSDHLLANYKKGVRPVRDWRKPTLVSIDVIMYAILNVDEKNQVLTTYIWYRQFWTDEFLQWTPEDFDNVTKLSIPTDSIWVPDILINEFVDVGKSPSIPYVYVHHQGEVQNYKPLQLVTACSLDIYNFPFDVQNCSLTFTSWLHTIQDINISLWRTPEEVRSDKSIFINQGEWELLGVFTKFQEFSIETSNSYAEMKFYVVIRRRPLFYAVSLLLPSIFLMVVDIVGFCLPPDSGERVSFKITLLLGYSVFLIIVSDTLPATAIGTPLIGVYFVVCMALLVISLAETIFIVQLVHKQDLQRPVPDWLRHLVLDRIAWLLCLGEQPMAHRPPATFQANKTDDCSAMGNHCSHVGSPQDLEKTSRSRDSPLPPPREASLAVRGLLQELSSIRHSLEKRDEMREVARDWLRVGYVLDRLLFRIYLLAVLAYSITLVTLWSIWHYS
T2 sequence (Q9JJ16 whole entry): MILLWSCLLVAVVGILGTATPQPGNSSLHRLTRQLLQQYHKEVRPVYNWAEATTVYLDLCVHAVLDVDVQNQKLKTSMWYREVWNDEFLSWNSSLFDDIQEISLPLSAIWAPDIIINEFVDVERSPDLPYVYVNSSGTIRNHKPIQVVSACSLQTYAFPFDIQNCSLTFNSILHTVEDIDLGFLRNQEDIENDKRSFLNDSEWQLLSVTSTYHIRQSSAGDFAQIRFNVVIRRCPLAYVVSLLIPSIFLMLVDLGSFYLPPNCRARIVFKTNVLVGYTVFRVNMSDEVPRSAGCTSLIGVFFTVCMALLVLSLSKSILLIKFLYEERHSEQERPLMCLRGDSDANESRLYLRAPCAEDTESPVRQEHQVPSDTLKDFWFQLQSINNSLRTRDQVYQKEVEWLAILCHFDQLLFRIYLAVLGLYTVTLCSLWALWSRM

D(2) dopamine receptor = D(2) dopamine receptor (Rattus norvegicus, UniProt P61169); assay: Displacement of [3H]spiroperidol from D2 dopamine receptor
D(2) dopamine receptor, sequence (P61169 whole entry): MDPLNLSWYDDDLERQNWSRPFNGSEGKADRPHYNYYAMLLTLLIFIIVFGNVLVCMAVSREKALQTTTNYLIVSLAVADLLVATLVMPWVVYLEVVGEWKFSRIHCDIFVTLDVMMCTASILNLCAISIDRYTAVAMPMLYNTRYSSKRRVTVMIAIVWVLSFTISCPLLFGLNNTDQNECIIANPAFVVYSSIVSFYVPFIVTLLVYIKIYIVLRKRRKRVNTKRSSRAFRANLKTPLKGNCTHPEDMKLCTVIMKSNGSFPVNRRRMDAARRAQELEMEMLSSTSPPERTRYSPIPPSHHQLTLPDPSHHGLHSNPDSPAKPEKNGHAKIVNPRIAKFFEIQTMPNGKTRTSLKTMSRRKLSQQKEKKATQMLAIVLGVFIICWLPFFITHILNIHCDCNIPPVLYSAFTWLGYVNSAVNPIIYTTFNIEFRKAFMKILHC

Cavia porcellus [3] = species: Cavia porcellus; assay: The compound was evaluated for the percentage inhibition in guinea pig ileum stimulated with 10 uM 5-HT and tested at fixed concentration of 10 uM; assay type: functional
Method in brief: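 Guinea pig ileum in oxygenated physiological solution with 1 μM methysergide at 37 °C, isometric recording, 0.5 g resting tension. Response to 10 μM 5-HT set as 100%. After 30 min incubation with compound at 10 μM, 5-HT was re-added; response expressed as % of the previous 5-HT response.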

Rattus norvegicus [4] = assay: The compound was evaluated for the percentage increase in gastric emptying for a dose of 10 mg/kg perorally in rat; assay type: functional, Stomach; conditions: route oral
Method in brief: (§1)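 Wistar rats (160 ± 10 g) fasted overnight, dosed orally with vehicle or compound. After 60 min, gavage with 40 steel spheroids (1 mm) in 2 mL 3% carboxymethylcellulose. Killed by CO2 60 min later; spheroids left in the stomach were counted. Emptying is expressed as a percentage of paired controls.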

Rattus norvegicus [5] = species: Rattus norvegicus; assay: The compound was evaluated for the percentage inhibition in rat aorta stimulated with 30 uM 5-HT and tested at fixed concentration of 10 uM; assay type: functional
Rattus norvegicus [6] = assay: The compound was evaluated for the percentage increase in gastric emptying for a dose of 1 mg/kg perorally in rat; assay type: functional, Stomach; conditions: route oral; method in brief: as §1
Cavia porcellus [7] = species: Cavia porcellus; assay: The compound was evaluated for the pA2 value that was estimated using 2-methyl-5-HT in five to seven different tissues in guinea pig ileum; assay type: functional; conditions: read-out: pA2 (converted)
Method in brief: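 Guinea pig ileum in oxygenated physiological solution with 1 μM methysergide at 37 °C, isometric contractions at 0.5 g tension.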

Rattus norvegicus [8] = assay: The compound was evaluated for the percentage increase in gastric emptying for a dose of 5 mg/kg perorally in rat; assay type: functional, Stomach; conditions: route oral; method in brief: as §1
Rattus norvegicus [9] = assay: The compound was evaluated for the percentage increase in gastric emptying for a dose of 7.5 mg/kg perorally in rat; assay type: functional, Stomach; conditions: route oral; method in brief: as §1
Rattus norvegicus [10] = species: Rattus norvegicus; assay: The compound was evaluated for the intrinsic activity in rat isolated esophageal tunica muscularis mucose; assay type: functional
Method in brief: (§2)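 Inner smooth-muscle tube of rat oesophagus (external muscularis propria removed), held in Tyrode's solution at 37 °C, pH 7.4, aerated 95% O2/5% CO2, under 250 mg tension, equilibrated 60 min. Relaxation of carbachol-induced contraction measured from agonist concentration-effect curves. Means of 8 experiments (24 for 5-HT).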

Rattus norvegicus [11] = species: Rattus norvegicus; assay: The compound was evaluated for the value in rat isolated esophageal tunica muscularis mucose in rat; assay type: functional; method in brief: as §2
Rattus norvegicus [12] = species: Rattus norvegicus; assay: (§3) The compound was evaluated for the value in rat isolated esophageal tunica muscularis mucose; assay type: functional
Method in brief: (§4)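 Rat oesophageal tunica muscularis mucosae was isolated by removing the muscularis propria. Strips were held in Tyrode's solution (pH 7.4) at 37 °C, aerated with 95% O2/5% CO2, under 250 mg tension, and equilibrated 60 min. Relaxation of carbachol-induced contraction was measured. Paired concentration-effect curves were run in the same preparation, first to 5-HT, then to the test agonist. ECR = IC40 test agonist/IC40 5-HT. Mean of 8 experiments.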

Rattus norvegicus [13] = species: Rattus norvegicus; assay: The compound was evaluated for pEC50 of 5-HT in rat isolated esophageal tunica muscularis mucose; conditions: in vitro
[14] = target: Serotonin 3 (5-HT3) receptor (Rattus norvegicus) (UniProt P35563+Q9JJ16); assay: Inhibition dose for 50 percent antagonism for 5-hydroxytryptamine 3 receptor in vivo in rats; assay type: functional, organism-based
Method in brief: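 Male Sprague-Dawley rats (500–550 g) under urethane (1 g/kg ip), with heart rate taken from the carotid pressure signal. 5-HT 4 μg/kg iv bolus every 15 min elicited von Bezold-Jarisch bradycardia. […] ID50 by Litchfield-Wilcoxon.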

[15] = target: T1, Serotonin 1 (5-HT1) receptor; assay: The compound was evaluated for the binding affinity towards 5-hydroxytryptamine 1 using [3H]5-HT as radioligand; assay type: protein assay
Method in brief: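 Membranes were resuspended with 0.1% ascorbic acid and 10 μM pargyline. Incubated with 0.3 nM [3H]-5-HT and varying test concentrations at 37 °C for 10 min, then filtered and counted by scintillation.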

Rattus norvegicus [16] = assay: The compound was evaluated for the percentage increase in gastric emptying for a dose of 10 mg/kg perorally in rat.; assay type: functional, Stomach; conditions: route oral; method in brief: as §1
Rattus norvegicus [17] = assay: The compound was evaluated for the percentage increase in gastric emptying for a dose of 5 mg/kg perorally in rat.; assay type: functional, Stomach; conditions: route oral; method in brief: as §1
Rattus norvegicus [18] = assay: The compound was evaluated for the percentage increase in gastric emptying for a dose of 7.5 mg/kg perorally in rat.; assay type: functional, Stomach; conditions: route oral; method in brief: as §1
[19] = The compound was evaluated for equipotent concentration ratio (ECR). whereECR = IC40 test agonist / IC40 5-HT; assay type: functional
Method in brief: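 Rat oesophageal tunica muscularis mucosae precontracted with carbachol. Two concentration-effect curves were run in the same strip, first to 5-HT and then to 5-HT or the test agonist. […] Only paired experiments were used.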

Rattus norvegicus [20] = species: Rattus norvegicus; assay: Agonist potency in rat isolated esophageal tunica muscularis mucose.; assay type: functional; method in brief: as §2
Rattus norvegicus [21] = species: Rattus norvegicus; assay: as §3; parameters: species or system Esophagus muscularis mucosa; method in brief: as §4
Rattus norvegicus [22] = species: Rattus norvegicus; assay: Ability of compounds to relax oesophagus expressed as equipotent concentration ratio (ECR) where ECR = IC40 test agonist / IC40 5-HT; assay type: functional; method in brief: as §4

Structure (SMILES)	IC50 [1]	IC50 [2]	IC50 (D(2) dopamine receptor)	Inhibition (Cavia porcellus [3])	Increase (Rattus norvegicus [4])	Inhibition (Rattus norvegicus [5])	other results
Oc1ccccc1N1CCN(c2nc3ccccc3o2)CC1	> 10 µM	> 10 µM	> 10 µM	46.1%	-30.2%	29.1%	
Cc1nccn1CC1CCc2c(c3ccccc3n2C)C1=O (stereo not given) [ONDANSETRON]							Increase (Rattus norvegicus [6]): 44.2%
Oc1ccccc1N1CCN(c2nc3ccccc3s2)CC1	> 10 µM	> 10 µM	> 10 µM	40.8%	-14.2%	49.3%	
c1ccc2oc(N3CCN(Cc4ccc5c(c4)OCO5)CC3)nc2c1	> 10 µM	> 10 µM	> 10 µM	55.8%	23.1%	19.4%	
COc1ccccc1N1CCN(c2nc3ccccc3s2)CC1	> 10 µM	> 10 µM	> 10 µM	43%	-27.5%	7.1%	
O=C(c1ccc(F)cc1)C1CCN(CCn2c(=O)[nH]c3ccccc3c2=O)CC1 [KETANSERIN]						90%	
COc1cc(N)c(Cl)cc1C(=O)NC1CCN(CCCOc2ccc(F)cc2)CC1OC (stereo not given) [CISAPRIDE]				98.1%	67%		Kb (Cavia porcellus [7]): 1 nM; Increase (Rattus norvegicus [8]): 47.2%; Increase (Rattus norvegicus [9]): 59.5%; Intrinsic activity (Rattus norvegicus [10]): 0.92; EC50 (Rattus norvegicus [11]): 58.9 nM
NCCc1c[nH]c2ccc(O)cc12 [SEROTONIN]							Intrinsic activity (Rattus norvegicus [12]): 1; pEC50 (Rattus norvegicus [13]): 7.91
Clc1cccc(N2CCN(c3nc4ccccc4s3)CC2)c1	> 10 µM	> 10 µM	> 10 µM	-21.9%			
COc1ccccc1N1CCN(c2nc3ccccc3o2)CC1	> 10 µM	> 10 µM	> 10 µM	25.6%		14.7%	
c1ccc(CN2CCN(c3nc4ccccc4s3)CC2)cc1	> 0.00001 M	0.033 µM	> 10 µM	74.4%	44.6%	14.8%	ID50 [14]: 0.16 mg/kg; Kb (Cavia porcellus [7]): 501 nM
c1ccc(CN2CCN(c3nc4ccccc4o3)CC2)cc1	> 10 µM	> 10 µM	> 10 µM	48.8%	15.1%	21.9%	
CCOc1ccccc1N1CCN(c2nc3ccccc3s2)CC1		> 10 µM	> 10 µM	-22.2%		10.3%	IC50 [15]: > 10 µM
CCN(CC)CCNC(=O)c1cc(Cl)c(N)cc1OC [METOCLOPRAMIDE]					37.1%		
c1ccc2sc(N3CCN(Cc4ccc5c(c4)OCO5)CC3)nc2c1	> 10 µM	0.95 µM	> 10 µM	74.5%		21.2%	ID50 [14]: 0.18 mg/kg; Kb (Cavia porcellus [7]): 316 nM; Increase (Rattus norvegicus [16]): 62.8%; Increase (Rattus norvegicus [17]): 45%; Increase (Rattus norvegicus [18]): 43.3%; Intrinsic activity (Rattus norvegicus [10]): 0.91; Ratio [19]: 22; EC50 (Rattus norvegicus [20]): 263 nM
Cc1[nH]c2ccc(O)cc2c1CCN							CL (Rattus norvegicus [21]): 4.9%; Intrinsic activity (Rattus norvegicus [10]): 1; Ratio (Rattus norvegicus [22]): 643
